This is a sample that favours compounds with a hit; in the whole collection about 12% have one here.
Diaphorase inh – diaphorase inhibitors and chemical oxidizers, primary screen, counter-screen for diaphorase-coupled primary assays, biochemical, uHTS, resorufin fluorescence; 190,000 tested, 0.69% active; diaphorase resazurin-to-resorufin fluorescence, NADH, 16 min; bacterial (C. kluyveri) enzyme, not human; inhibition, % at 20 µM;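 active = primary screen inhibition at 20 µM above a set limit, cut at about 50% in these data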;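 note: plate controls were DMSO with full reaction for no effect and wells lacking NADH for full effect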
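Test system: Clostridium kluyveri diaphorase enzyme / Quantity: diaphorase at 0.14 U/mL in enzyme working solution / Incubation: 16-min room-temperature incubation before reading / Benchmarks: NADH-free wells as positive control, DMSO-only neutral wells / Signal: resorufin fluorescence 544/590 nm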
Diaphorase act – compounds boosting diaphorase resazurin reduction – biochemical, uHTS, resorufin fluorescence, counter-screen for diaphorase-coupled primary assays, primary screen; Diaphorase/resazurin coupled assay, 16 min; stronger effect = higher value; 1 = vehicle wells, 0 = NADH-free wells; activation factor at 20 µM; 190,000 tested, 0.005% active; AID 1229, 2008;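 active = diaphorase activity raised at least twofold by the compound at 20 µM; inactive = activation factor below 2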
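Assay system: Purified diaphorase enzyme from Clostridium kluyveri | Amount: Enzyme 0.07 U/mL final | Dosing: Compound 20 µM once, DMSO 1% | Timing: 16 min reaction at room temperature | Detection: Fluorescence, excitation 544 nm and emission 590 nm | Evaluation: Higher resorufin formation from activation or reduction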
L major viab – Leishmania major promastigote growth inhibition, primary screen; AID 1063, 2008; Leishmania major promastigotes, resazurin fluorescence viability; inhibition, % at 10 µM; 200,000 tested, 9% active; in the data active = inhibition above about 50%;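 note: promastigotes grown with compound for 44 hours at 28 °C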
ROMK mod – ROMK potassium channel modulators, primary screen, cell-based, thallium flux, MLSMR library; ATP-sensitive inward rectifier potassium channel 1 (Homo sapiens), P48048; Tet-inducible ROMK, thallium flux fluorescence; actives lie on both sides; B-score at 10 µM; 130,000 tested, 2% active; AID 1918, 2009;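 active = signal ratio slope over the read window, or its plate-corrected B-score, at least 3 SD from the plate mean, either direction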;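 note: B-score of the F/F0 ratio slope over 7 to 12 s after thallium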
KCC2 mod – KCC2 cotransporter modulators, thallium flux, primary screen, cell-based, HEK293 KCC2, FluoZin-2 fluorescence, MLSMR; Solute carrier family 12 member 5 (Homo sapiens), Q9H2X9; KCC2 cells, thallium flux FluoZin-2 fluorescence; B-score of Tl+ flux slope (higher = more flux/activation; lower = inhibition) at 10 µM; 190,000 tested, 2.2% active; AID 1456, 2008;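 active = thallium flux slope and its plate-corrected score both differing from the plate sample mean at a set confidence after two filtering rounds, in either direction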;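 note: slope of fluorescence scaled to starting intensity during 10 to 20 s after thallium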
Target sequence (Q9H2X9 whole entry, looked up): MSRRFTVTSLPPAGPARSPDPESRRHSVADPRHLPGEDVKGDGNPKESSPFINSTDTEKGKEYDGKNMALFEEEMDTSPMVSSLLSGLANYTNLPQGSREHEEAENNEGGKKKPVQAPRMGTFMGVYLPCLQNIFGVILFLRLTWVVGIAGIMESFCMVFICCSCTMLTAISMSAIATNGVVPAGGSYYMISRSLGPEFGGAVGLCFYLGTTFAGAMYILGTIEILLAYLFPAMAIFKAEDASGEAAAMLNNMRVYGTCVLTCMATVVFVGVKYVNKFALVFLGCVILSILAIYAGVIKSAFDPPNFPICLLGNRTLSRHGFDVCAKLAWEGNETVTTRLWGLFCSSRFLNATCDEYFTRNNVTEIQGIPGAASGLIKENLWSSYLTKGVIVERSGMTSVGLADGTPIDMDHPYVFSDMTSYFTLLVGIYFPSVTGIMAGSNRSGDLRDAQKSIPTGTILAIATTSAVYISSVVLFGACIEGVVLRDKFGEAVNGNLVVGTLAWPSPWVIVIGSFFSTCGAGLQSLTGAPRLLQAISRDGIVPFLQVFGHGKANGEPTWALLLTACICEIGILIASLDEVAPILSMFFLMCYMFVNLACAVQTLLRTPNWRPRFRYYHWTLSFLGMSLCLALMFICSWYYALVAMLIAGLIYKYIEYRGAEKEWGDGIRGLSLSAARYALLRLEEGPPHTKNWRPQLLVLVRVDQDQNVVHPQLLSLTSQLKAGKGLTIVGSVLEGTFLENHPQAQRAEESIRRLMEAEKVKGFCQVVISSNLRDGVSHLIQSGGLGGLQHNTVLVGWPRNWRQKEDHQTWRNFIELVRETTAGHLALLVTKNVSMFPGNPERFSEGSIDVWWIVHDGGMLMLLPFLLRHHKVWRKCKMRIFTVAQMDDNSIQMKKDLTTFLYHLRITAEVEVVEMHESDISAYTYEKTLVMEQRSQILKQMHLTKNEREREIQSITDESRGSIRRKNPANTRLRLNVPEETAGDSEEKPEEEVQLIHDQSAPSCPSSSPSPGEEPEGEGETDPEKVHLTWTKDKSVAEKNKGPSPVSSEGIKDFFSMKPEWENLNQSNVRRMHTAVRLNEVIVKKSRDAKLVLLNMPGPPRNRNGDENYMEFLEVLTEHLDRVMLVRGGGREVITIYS
WT yeast gro inh – growth inhibition of WT strain, primary screen, mitochondrial fusion inhibitor project, WT and mutant strains, chemical genetic | mitochondrial fusion phenotypic screen | 190,000 tested, 2.1% active | AID 1362, 2008 | inhibition, % at 10 µM; in the data active = inhibition above about 58%; tested in S. cerevisiae
* hit, by the source's call; nt = no result shown.

SMILES	Diaphorase inh	Diaphorase act	L major viab	ROMK mod	KCC2 mod	WT yeast gro inh
COc1ccccc1C(=O)NCC(=O)OC(C)C(=O)NC(=O)NC1CCCCC1 (stereo not given)	-8	1.1	-2	-1.2	-0.61	6
CCc1nc2ccccc2[nH]c1=O	nt	nt	nt	-1.3	0.45	nt
O=C(NCc1ccc(N2CCCC2=O)cc1)Nc1cccc(Cl)c1	-6	1.1	21	-2	0.033	-5
Cc1ccc(S(=O)(=O)N2CCC(=O)N(CCOCc3ccc(C(F)(F)F)cc3)CC2)cc1	18	0.8	-5	-0.92	-0.44	18
COCCCNC(=S)N1CCCN(c2nc3c(C)c(C)ccc3cc2C#N)CC1	nt	nt	7	-0.71	-0.54	69*
CN(CC(O)CON=C1c2ccccc2-c2ccccc21)S(=O)(=O)c1ccc(Br)cc1 (stereo not given)	17	0.8	100*	nt	-0.56	46
O=C(c1ccc(S(=O)(=O)c2ccccc2)cc1)N1CCc2ccccc2C1	51*	0.5	36	-0.021	-0.33	1
CCCC(C)C(=O)Nc1nc(C)c(-c2csc(Nc3cc(Cl)ccc3C)n2)s1 (stereo not given)	24	0.8	91*	0.55	-0.4	-3
CCN(CC)C(=O)C1CCCN(c2ccc([N+](=O)[O-])cc2/C=N/NC(=O)c2cccc(Br)c2)C1 (stereo not given)	26	0.7	41	nt	0.21	-4
COC(=O)CCS(=O)(=O)c1nc(-c2ccccc2)cc(C(F)(F)F)n1	8	0.9	3	nt	nt	19
NS(=O)(=O)c1ccc(CNC(=S)NC2CCCCC2)cc1	nt	nt	nt	nt	0.59	nt
CCN(CC)CCNc1cc(C)nc2c1C(=O)C(=O)C=C2N1CCCCC1	nt	nt	101*	-0.7	nt	15
O=C(CSc1cccc[n+]1[O-])c1cc(Cl)ccc1Cl	14	0.9	99*	0.14	-0.31	9
Cc1c(Cl)cccc1Nc1nc(N)nc(CSC(=S)N2CCOCC2)n1	-6	1.1	16	-0.9	-0.72	1
CCS(=O)(=O)Nc1ccc(C2=NN(C(=O)c3ccco3)C(c3ccc(C)cc3)C2)cc1 (stereo not given)	6	0.9	74*	nt	nt	-6
O=C(Nc1ccc(Cc2ccncc2)cc1)C1CCC(N2C(=O)C3CC=CCC3C2=O)CC1 (stereo not given)	8	0.9	-5	0.44	-1.1	-2
O=C1/C(=C\c2cccs2)SC(=S)N1C1CCS(=O)(=O)C1 (stereo not given)	16	0.8	77*	0.073	-0.54	23
Cc1cc2cc3c(cc2nc1SCC(=O)Nc1nc(C)c(C)s1)OCO3	0	1	83*	nt	nt	-13
COc1ccc(Cl)cc1NC(=S)N(Cc1ccc(C(=O)O)cc1)Cc1ccc(OC)c(OC)c1	19	0.8	-4	0.75	-1.5	-7
Cc1ccc(-n2cc(CN3CCN(Cc4nccn4C)CC3)c(-c3cccc(C)c3)n2)cc1	11	0.9	44	-1.1	0.12	66*
CCC1(C)Cc2ccccc2-c2nc(NCCO)n(-c3ccc(C)cc3)c(=O)c21 (stereo not given)	28	0.7	63*	-1.3	0.37	-7
O=C1c2ccccc2C(=O)N1CCCON1C(=O)c2ccccc2C1=O	6	0.9	50*	nt	-0.46	17
O=C(Nc1ccccc1N1CCOCC1)C1CCN(S(=O)(=O)c2cccc(C(F)(F)F)c2)CC1	11	0.9	66*	-0.088	0.45	-3
CCOc1ccc2nc(Cl)c(C3CC(c4ccccc4)=NN3C(=O)c3ccco3)cc2c1 (stereo not given)	9	0.9	43	nt	-0.03	-14
O=C(CCn1nc(-c2ccccc2)c2ccccc2c1=O)NN1CCOCC1	7	0.9	-2	1.3	1.7	-2
SMILES	Diaphorase inh	Diaphorase act	L major viab	ROMK mod	KCC2 mod	WT yeast gro inh
Fc1ccc(C2=CC(c3ccc(Br)o3)n3ncnc3N2)cc1 (stereo not given)	-5	1.1	-2	-3.4*	-1.6	-6
CN(c1ccccc1)S(=O)(=O)c1ccc(Cl)nc1	6	0.9	-2	0.37	-1.3	17
CCOc1cc(/C=C2\NC(=S)N(c3c(C)n(C)n(-c4ccccc4)c3=O)C2=O)ccc1O	14	0.9	-5	nt	0.18	14
O=S(=O)(c1ccc(Cl)c(C(F)(F)F)c1)N1CCN(c2ccccn2)CC1	0	1	-6	-0.055	0.65	22
CS(=O)(=O)N1CCN(C2C3CC4CC(C3)CC2C4)CC1 (stereo not given)	nt	nt	80*	-0.28	-0.33	-8
O=C(C1CCN(S(=O)(=O)c2cccc3nsnc23)CC1)N1CCc2ccccc21	25	0.7	87*	nt	-3.6	-4
CCOC(=O)C1=C(CN2CCN(CCC#N)CC2)NC(=O)NC1c1ccc2c(c1)OCO2 (stereo not given)	5	1	4	1.1	1.3	-22
Cc1cc(Cl)ccc1OCC(=O)Nc1nc(-c2cccs2)cs1	13	0.9	5	nt	-0.48	60*
Cc1ccc(S(=O)(=O)Nc2cc3c(C(=O)Nc4ccccc4)c(C)oc3c3ccccc23)cc1	31	0.7	61*	nt	0.053	27
CC1CCCCC1NC(=O)C1CCN(S(=O)(=O)c2cccc3nsnc23)CC1 (stereo not given)	3	1	-2	1.7	0.23	14
CCN1CCN(c2cc(C)c3cc(NC(=O)c4ccc(OC)c(OC)c4)ccc3n2)CC1	-48	1.5	55*	nt	-0.012	-1
Cc1cc2nc(-c3ccc(NC(=O)C(C)C)cc3)oc2cc1C	8	0.9	90*	-0.24	0.57	-6
Clc1ccc(-n2cccc2CN2CCc3c([nH]c4ccccc34)C2c2ccccn2)nc1 (stereo not given)	17	0.8	96*	0.2	nt	49
Cn1c(C(=O)N2CCN(Cc3ccc4c(c3)OCO4)CC2)cc2sccc21	16	0.8	70*	-0.81	nt	-7
Oc1ccccc1C1CC(c2cccs2)=NC(c2ccc(Cl)cc2)N1 (stereo not given)	18	0.8	49	-0.2	0.98	73*
COCCCNC(=O)c1cc(S(=O)(=O)N2CCOCC2)ccc1SCc1cccc(OC)c1OC	9	0.9	0	-0.29	0.67	-2
CN(C)CCCN(C(=O)C1COc2ccccc2O1)c1nc2ccc(F)cc2s1 (stereo not given)	0	1	5	0.095	0.55	-1
Cc1ccc(-c2csc(NC(=O)COc3ccc(N(C)S(=O)(=O)c4ccc(C)cc4)cc3)n2)cc1	20	0.8	90*	nt	0.64	-15
CCCCC(=O)O[C@H]1CC[C@H]2[C@@H]3CCc4cc(O)ccc4[C@H]3CC[C@]12C	33	0.7	-5	nt	0.31	91*
O=C(c1cccs1)N1N=C(c2ccccc2)CC1c1ccccc1O (stereo not given)	14	0.9	32	-0.95	-0.12	44
Cc1ccc(OCC(O)CN2C(=O)NC(C)(C)C2=O)c(C)c1 (stereo not given)	20	0.8	-3	0.66	0.17	-3
CCc1cccc(N=c2c([N+](=O)[O-])nn(-c3ccc4c(c3)OCCO4)n2O)c1	5	0.9	91*	-0.62	1.3	38
O=c1nc2n(c3sc4c(c13)CCC4)Cc1ccccc1-2	nt	nt	nt	nt	nt	12
CCC(C)NCC(=O)Nc1cc(S(=O)(=O)N(CC)c2ccccc2)ccc1Cl (stereo not given)	4	1	64*	-2	-0.7	3
